In brackets after ≈: the same amount, converted by molar mass. Entries after “also recorded” stand apart in the source; their conditions may differ. One block for each compound: values may come before it. *1 amine or outer side, *2 acyl side, *3 side chain or, on linkers, in order; H or OH if unused. Where a SMILES comes first, the peptide text is derived from it. [ ]: non-standard residue; d: D form. X1 = CN([C@H](C(=O)[*:2])[C@@H](O)C(N)=O)[*:1]; Pro(4S-Me) = C[C@@H]1CN[C@H](C(=O)O)C1; N(OH)Ala = C[C@H](NO)C(=O)O; Lac = C[C@H](O)C(=O)O; Dha = C=C(N)C(=O)O
Assays:
CYP1A2 = molecular target: T1, CYP1A2 (Homo sapiens, UniProt P05177); assay: P450 inhibition in human hepatic microsomes, CYP1A2; assay type: in vitro ADME; settings: for Human P450 Inhibition 1A2 %Inh.: at 10 μM
T1 sequence (P05177 1-516): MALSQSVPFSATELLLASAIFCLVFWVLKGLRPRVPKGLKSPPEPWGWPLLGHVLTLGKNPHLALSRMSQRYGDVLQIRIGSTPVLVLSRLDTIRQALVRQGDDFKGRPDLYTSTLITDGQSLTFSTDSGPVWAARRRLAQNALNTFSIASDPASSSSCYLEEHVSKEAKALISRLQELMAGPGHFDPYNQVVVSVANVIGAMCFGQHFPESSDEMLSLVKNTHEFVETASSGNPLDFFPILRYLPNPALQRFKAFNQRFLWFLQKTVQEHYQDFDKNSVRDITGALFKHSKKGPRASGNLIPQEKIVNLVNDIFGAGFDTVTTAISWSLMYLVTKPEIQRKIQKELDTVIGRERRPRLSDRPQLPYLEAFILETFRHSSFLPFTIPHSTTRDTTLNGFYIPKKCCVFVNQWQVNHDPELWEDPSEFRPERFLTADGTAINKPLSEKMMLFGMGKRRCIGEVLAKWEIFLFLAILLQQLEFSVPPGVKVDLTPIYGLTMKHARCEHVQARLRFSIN

CYP2C9 = CYP2C9 (Homo sapiens, UniProt P11712); assay: P450 inhibition in human hepatic microsomes, CYP2C9; assay type: in vitro ADME; settings: for Human P450 Inhibition 2C9 %Inh.: at 10 μM
CYP2D6 = CYP2D6 (Homo sapiens, UniProt P10635); assay: P450 inhibition in human hepatic microsomes, CYP2D6; assay type: in vitro ADME; settings: for Human P450 Inhibition 2D6 %Inh.: at 10 μM
CYP3A4 [1] = molecular target: T2, CYP3A4 (Homo sapiens, UniProt P08684); assay: in vitro; settings: microsomes
[2] = molecular target: T3, gatorbulin site of tubulin (Bos taurus, UniProt P81947+Q6B856); assay: Binding constants by MTC displacement; design: species or system calf; settings: 10 μM tubulin plus 10 μM MTC, compound up to 100 μM
[3] = Kinetic solubility in pH 7.4 phosphate buffered saline; assay type: physicochemical; settings: 1% DMSO, 24 hours, top concentration 100 μM
[4] = test system: SK-OV-3 ovarian cancer cells; assay: MTT viability assay, SK-OV-3; assay type: cell-based; settings: for IC50: read-out: IC50 SK-OV-3, 48 h
[5] = test system: HeLa cervical cancer cells; assay: MTT viability assay, HeLa; assay type: cell-based; settings: read-out: IC50 HeLa, 48 h
How it was run: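 HeLa cells grown in DMEM with 10 % FBS at 37 °C, 5 % CO₂. Seeded at 5000 cells/well, attached overnight, then exposed to a concentration series of test compound or 0.5 % DMSO. MTT read-out 48 h after treatment. IC50 by non-linear regression; mean ± SD, n = 3.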

α-tubulin = assay: Immunoblot analysis of α-tubulin levels in SK-OV-3 cells; assay type: cell-based; settings: 16 h
How it was run: (§1)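 SK-OV-3 cells seeded at 2 × 10⁵/well and attached 24 h. Medium replaced, then ±1 h preincubation with 10 µM MG-132 before test compound or 0.5 % DMSO for 16 h. Whole-cell lysates normalised by BCA, run on 4–12 % SDS-PAGE, blotted to PVDF and detected by chemiluminescence. Densitometry of a representative blot, normalised to GAPDH and to DMSO without MG-132.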

β-tubulin = assay: Immunoblot analysis of β-tubulin levels in SK-OV-3 cells; assay type: cell-based; settings: 16 h
How it was run: as §1

[6] = Plasma protein binding by equilibrium dialysis, human plasma; assay type: in vitro ADME; settings: for Plasma Protein Binding Human (%free): 2 μM, equilibrium dialysis 6 h, 37 °C
[7] = Plasma protein binding by equilibrium dialysis, mouse plasma; assay type: in vitro ADME; settings: for Plasma Protein Binding Mouse (%free): 2 μM, equilibrium dialysis 6 h, 37 °C
PAMPA permeability = assay type: in vitro ADME; settings: for Permeability-PAMPA Tested: 5 μM, pH 7.4, 5 hours; for Permeability-PAMPA Predicted level: predicted from PAMPA
[8] = molecular target: T3, gatorbulin site of tubulin; settings: cited from earlier work
[9] = test system: SK-OV-3-MDR1-M6/6 cell line; settings: cited from earlier work
[10] = molecular target: human efflux transporter MDR1/P-gp (MDCK cells) (Homo sapiens, UniProt P08183); assay: MDCK-MDR1 permeability assay; settings: for Permeability-MDCK-PgP Substrate?: P-gp substrate classification
CYP3A4 [11] = molecular target: T2, CYP3A4; assay: P450 inhibition in human hepatic microsomes, CYP3A4; settings: at 10 μM
human MDR1/P-gp = human MDR1/P-gp (Homo sapiens, UniProt P08183); assay: MDCK-MDR1 permeability assay; settings: dog, MDCK-MDR1, pH 7.4
[12] = Hepatic microsomal stability, human; assay type: in vitro ADME; settings: liver microsomes, pH 7.4
[13] = Hepatic microsomal stability, mouse; assay type: in vitro ADME; settings: liver microsomes, pH 7.4
[14] = human, liver microsomes, probe tolbutamide, hydroxylation to hydroxytolbutamide
[15] = human, liver microsomes, probe bufuralol, hydroxylation to 4'-hydroxybufuralol

inhibition at 40 µM (CYP1A2; human, microsomes): 82%
inhibition at 40 µM (CYP2C9; [14]): < 10%
inhibition at 40 µM (CYP2D6; [15]): < 10%
inhibition at 40 µM (CYP3A4 [1]): < 10%
Compound: Cc1nc2c([nH]1)c(=O)n(C)c(=O)n2Cc1ccco1 [Fur, furafylline]

Compound: COc1cc([C@@H]2c3cc4c(cc3[C@H](O)[C@H]3COC(=O)[C@H]23)OCO4)cc(OC)c1OC [podophyllotoxin, reference compound]
Kb (binding affinity, MTC) [2]: 1.5e+07 M⁻¹

Solubility Kinetic [3]: 1.3 µM (≈ 1.11 µg/mL)
Compound: CC(=O)O[C@H]1C(=O)[C@@]2(C)[C@H]([C@H](OC(=O)c3ccccc3)[C@]3(O)C[C@H](OC(=O)[C@H](O)[C@@H](NC(=O)c4ccccc4)c4ccccc4)C(C)=C1C3(C)C)[C@]1(OC(C)=O)CO[C@@H]1C[C@@H]2O [Pac, paclitaxel, reference compound]

Compound: C=C1NC(=O)[C@H](C)N(O)C(=O)[C@H]([C@@H](O)C(N)=O)N(C)C(=O)[C@H](C)OC(=O)[C@@H]2C[C@H](C)CN2C1=O [GB1, Gatorbulin-1] (cyclo([Dha][Pro(4S-Me)][Lac][X1][N(OH)Ala]))
Kb (binding affinity, MTC) ([2]; listed as GB1 (1a)): 2.2 ± 0.7 × 10^6 M^−1
concentration at which active ([4]; SK-OV-3 and HeLa cells, 48 h): submicromolar
IC50 [4]: 216 nM
IC50 [5]: 590 nM
reduction of α-tubulin levels (α-tubulin; 10 μM): 80%
effect on α- and β-tubulin levels (α-tubulin; without MG132): induced a reduction of both α- and β-tubulin levels
depletion of β-tubulin (β-tubulin; 3.2 μM): 80%
preference for β-tubulin over α-tubulin depletion (β-tubulin): ~ 3 fold
Solubility Kinetic [3]: > 100 µM
Human P450 Inhibition 1A2 %Inh. (CYP1A2): 13 %Inh.
Human P450 Inhibition 2C9 %Inh. (CYP2C9): < 10 %Inh.
Human P450 Inhibition 2D6 %Inh. (CYP2D6): 11 %Inh.
Plasma Protein Binding Human (%free) [6]: 76 %free
Plasma Protein Binding Mouse (%free) [7]: 80 %free
Permeability-PAMPA Tested (PAMPA permeability): 4.5 10^−6 cm/s
Permeability-PAMPA Predicted level (PAMPA permeability): high
binding affinity reported previously [8]: 1.01e+06 M⁻¹
effectiveness in P-gp overexpressing cells versus parental line [9]: less effective
Permeability-MDCK-PgP Mean Papp A to B ([10]; 2 μM, 90 minutes): 1.8 10^−6 cm/s
Permeability-MDCK-PgP Mean Papp B to A ([10]; 2 μM, 90 minutes): 1.6 10^−6 cm/s
Permeability-MDCK-PgP Substrate? [10]: not a P-gp substrate or is a poor P-gp substrate; also recorded: poor or non-
Human P450 Inhibition 3A4 %Inh. (CYP3A4 [11]): < 10 %Inh.

inhibition at 10 µM (CYP1A2; human, liver microsomes): < 10%
inhibition at 10 µM (CYP2D6; [15]): < 10%
Compound: Nc1ccc(S(=O)(=O)Nc2ccnn2-c2ccccc2)cc1 [Sul, sulfaphenazole, reference compound]

fraction unbound at 6 h, 2 µM ([6]; human, plasma): 0.25
fraction unbound at 6 h, 2 µM ([7]; mouse, plasma): 0.36
Compound: NC(=O)N1c2ccccc2C=Cc2ccccc21 [Car, carbamazepine, reference compound]

inhibition at 1 µM (CYP1A2; human, liver microsomes): 13%
inhibition at 1 µM (CYP2C9; [14]): 39%
Compound: CC(=O)N1CCN(c2ccc(OCC3COC(Cn4ccnc4)(c4ccc(Cl)cc4Cl)O3)cc2)CC1 (centres unmarked) [Ket, ketoconazole]

inhibition at 10 µM (CYP1A2; human, liver microsomes): < 10%
inhibition at 10 µM (CYP2C9; [14]): < 10%
Papp A→B at 90 min, 2 µM (human MDR1/P-gp): 1.6 ×10⁻⁶ cm/s
Papp B→A at 90 min, 2 µM (human MDR1/P-gp): 11.1 ×10⁻⁶ cm/s
Compound: C=C[C@H]1C[N@@]2CC[C@H]1C[C@@H]2[C@@H](O)c1ccnc2ccc(OC)cc12 [Qui, quinidine]

Permeability-PAMPA Predicted level (PAMPA permeability): low
Compound: CNC(=C[N+](=O)[O-])NCCSCc1ccc(CN(C)C)o1 [Ran, ranitidine, reference compound]

Papp at 5 h, 5 µM (PAMPA permeability; PAMPA, pH 7.4): 5.7 ×10⁻⁶ cm/s
Permeability-PAMPA Predicted level (PAMPA permeability): high
Compound: CC(C)NCC(O)COc1cccc2ccccc12 (centres unmarked) [Pro, propranolol, reference compound]

Compound: CCN(CC)CCNC(=O)c1c(C)[nH]c(/C=C2\C(=O)Nc3ccc(F)cc32)c1C [Sun, sunitinib]
half-life at 1 µM [12]: 34.5 min
half-life at 1 µM [13]: 13.5 min

Papp A→B at 90 min, 2 µM (human MDR1/P-gp): 1.9 ×10⁻⁶ cm/s
Papp B→A at 90 min, 2 µM (human MDR1/P-gp): 1.5 ×10⁻⁶ cm/s
efflux ratio at 90 min, 2 µM (human MDR1/P-gp): 0.8
Permeability-MDCK-PgP Substrate? [10]: poor or non-
Compound: CC(C)(C)NCC(O)COc1cccc2c1CC(O)C(O)C2 (centres unmarked) [Nad, nadolol]

Compound: gatorbulin-2 [GB2]
MTC displacement [2]: no MTC displacement
IC50 [4]: > 100000 nM
IC50 [5]: > 100000 nM
Solubility Kinetic [3]: > 100 µM
Human P450 Inhibition 1A2 %Inh. (CYP1A2): < 10 %Inh.
Human P450 Inhibition 2C9 %Inh. (CYP2C9): 18 %Inh.
Human P450 Inhibition 2D6 %Inh. (CYP2D6): < 10 %Inh.
Plasma Protein Binding Human (%free) [6]: 60 %free
Plasma Protein Binding Mouse (%free) [7]: 88 %free
Permeability-PAMPA Tested (PAMPA permeability): 8.2 10^−6 cm/s
Permeability-PAMPA Predicted level (PAMPA permeability): high
Human P450 Inhibition 3A4 %Inh. (CYP3A4 [11]): < 10 %Inh.
